PDI inh = inhibitors of human PDI, primary screen, biochemical, turbidity, single point, plate reader; inhibition, % at 10 µM; PDI insulin aggregation turbidity, A650, 90 min; AID 588391, 2011; Protein disulfide-isomerase (Homo sapiens), P07237; hit rate 0.052% among 350,000;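 active = mean inhibition across replicates of 30% or more, whatever share of single replicates reach that level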
Target sequence (P07237 whole entry, looked up): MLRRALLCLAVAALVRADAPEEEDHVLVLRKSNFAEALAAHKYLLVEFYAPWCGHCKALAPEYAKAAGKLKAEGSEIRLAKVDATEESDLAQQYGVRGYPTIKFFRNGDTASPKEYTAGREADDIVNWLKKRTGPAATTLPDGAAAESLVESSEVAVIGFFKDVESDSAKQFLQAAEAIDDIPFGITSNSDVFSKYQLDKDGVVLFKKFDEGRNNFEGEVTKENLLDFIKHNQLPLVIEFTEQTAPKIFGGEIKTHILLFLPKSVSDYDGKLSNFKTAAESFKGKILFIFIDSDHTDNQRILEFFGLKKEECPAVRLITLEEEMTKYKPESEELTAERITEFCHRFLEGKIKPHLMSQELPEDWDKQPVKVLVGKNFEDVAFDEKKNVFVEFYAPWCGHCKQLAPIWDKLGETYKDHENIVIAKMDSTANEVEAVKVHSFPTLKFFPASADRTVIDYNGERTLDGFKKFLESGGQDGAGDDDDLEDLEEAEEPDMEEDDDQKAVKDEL
ARNT TACC3 PPI = disruptors of ARNT/TACC3 protein interaction, primary screen, biochemical, AlphaScreen, single concentration. Transforming acidic coiled-coil-containing protein 3 (Homo sapiens), Q9Y6A5. AlphaScreen His-ARNT PAS-B/GST-TACC3 binding, luminescence; TACC3 fragment carries E629A point mutation. inhibition, % at 9.99 µM. hit rate 0.66% among 390,000;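 active = mean inhibition of replicates at least 50% and at least half of replicates each reaching 50%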;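 note: 0% = complete ARNT plus TACC3 wells and 100% = ARNT alone without TACC3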
ERp5 inh = inhibitors of ERp5-driven insulin aggregation, primary screen, biochemical, turbidity, absorbance 650 nm, single point | 90 min | Protein disulfide-isomerase A6 (Homo sapiens), Q15084 | AID 651711, 2012 | hit rate 0.05% among 350,000 | inhibition, % at 9.99 µM;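 active = mean replicate inhibition above about 25%, with every replicate also reaching it, limit read from the data, passing the limit was not always enough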
FGF22 binding = binders of human FGF22 protein, primary screen, FGF22 synaptogenesis inhibitor project, biophysical, thermal shift, single point | recombinant FGF22 thermal shift, SYPRO orange fluorescence; percent of sucrose octasulfate shift, DMSO zero | Fibroblast growth factor 22 (Homo sapiens), Q9HCT0 | activity (Tm shift, normalised), % at 9.99 µM | hit rate 1.5% among 340,000;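 active = mean Tm shift, scaled 0 neutral to 100 positive control, at about 1.3% or above, every replicate too, limit read from the data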
MLL AF4-AF9 inh = inhibitors of AF4 peptide binding to AF9, primary screen, biochemical, AlphaScreen, biotin-AF4 peptide, FLAG-AF9, single point; Protein AF-9 (Homo sapiens), P42568; inhibition, % at 10 µM; hit rate 0.47% among 350,000; AID 651704, 2012;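 active = every replicate reaching a set inhibition limit, whatever the replicate mean, cut at about 25% in these data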;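 note: 0% = plate neutral control median and 100% = total signal loss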
FN deposit inh = inhibitors of fibronectin matrix deposition, primary screen, AH1F cells, Alexa488-fibronectin fluorescence, plate reader; AH1F fibroblasts, overnight; inhibition, % at 12.6 µM; hit rate 0.086% among 350,000; AID 743247, 2014;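 active = mean inhibition across replicates of 30% or more, regardless of how many single replicates reach that level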;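 note: positive control wells lacked labelled fibronectin entirely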
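Assay system: AH1F fibroblasts assembling fluorescent fibronectin matrix; Amount: 10000 AH1F cells per well; Buffer or medium: DMEM, 2% serum; Probe or stimulus: Alexa488-fibronectin, 24 nM final in well; Doses: single compound dose, delivered by pin transfer; Incubation: 1 h adhesion, overnight exposure; Measured by: fluorescence 485/525 nm; Read-out: fibronectin deposition inhibition.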
* marks the source's active call; other numbers are inactive results. Compounds with a hit are over-represented: about 2.1% of the library has one in this group of screens.

Screening CCCNC(=O)N(C)C[C@H]1Oc2ncc(C3=CCCC3)cc2C(=O)N([C@H](C)CO)C[C@H]1C returned ARNT TACC3 PPI 3, ERp5 inh -2, FGF22 binding 0 and MLL AF4-AF9 inh -2.
Screening CCN(CC(=O)Nc1ccc(C)c(F)c1)CC(=O)NC(C)(C)C returned PDI inh -15, ARNT TACC3 PPI -10, ERp5 inh -4, FGF22 binding 43*, MLL AF4-AF9 inh -4 and FN deposit inh -9.
`CC(=O)Nc1ccc(S(=O)(=O)N2CCN(Cc3ccccc3[N+](=O)[O-])CC2)cc1` gave PDI inh -1, ARNT TACC3 PPI 4, ERp5 inh 0, FGF22 binding 44*, MLL AF4-AF9 inh 0 and FN deposit inh -1.
Screening O=C(O)C(c1ccccc1)N1C(=O)/C(=C\c2ccc(O)c(O)c2)SC1=S (stereo not given) returned PDI inh 28, ERp5 inh 4, MLL AF4-AF9 inh 5 and FN deposit inh 7.
Screening COc1cc(/C=C2\SC(=S)N(C(C(=O)O)c3ccccc3)C2=O)ccc1O (stereo not given) returned PDI inh 24, ARNT TACC3 PPI 5, ERp5 inh 5, MLL AF4-AF9 inh 5 and FN deposit inh 1.
For C/C(=N\NC(=O)C1COc2ccccc2O1)c1ccccn1 (stereo not given) the results were PDI inh 14, ARNT TACC3 PPI 64* and FN deposit inh 8.
For COC(=O)c1ccc(C(c2c(C)[nH][nH]c2=O)c2c(C)[nH][nH]c2=O)cc1 the results were PDI inh -8, ARNT TACC3 PPI 5, ERp5 inh 0, FGF22 binding 0, MLL AF4-AF9 inh -25 and FN deposit inh -3.
Screening CC(C)NC(=O)Nc1ccc2c(c1)C(=O)N([C@@H](C)CO)C[C@@H](C)[C@@H](CN(C)Cc1ccc(C(=O)O)cc1)O2 returned ARNT TACC3 PPI 16, ERp5 inh 3, FGF22 binding 0 and MLL AF4-AF9 inh -4.
`O=C(Oc1c(CN2CCOCC2)cc(Cl)c2cccnc12)c1ccc(F)cc1` gave PDI inh -5, ARNT TACC3 PPI 65* and FN deposit inh 6.
Screening COc1ccc(NC(=O)c2ccc(NC(=O)CN3CCN(c4ccc(O)cc4)CC3)cc2)cc1 returned PDI inh 2, ARNT TACC3 PPI -5, ERp5 inh -11, FGF22 binding 0 and MLL AF4-AF9 inh 2.
Screening CO[C@@H]1CN(C)C(=O)c2ccc(NC(=O)c3ccccc3)cc2OC[C@H](C)N(C(=O)C2CC2)C[C@H]1C returned ARNT TACC3 PPI -9 and FN deposit inh -21.
O=C(C[C@H]1CC[C@@H]2[C@H](COC[C@H](O)CN2C(=O)c2ccccc2F)O1)NCc1ccc(Cl)c(Cl)c1 was read as ARNT TACC3 PPI 1, FGF22 binding 0 and FN deposit inh -12.
Screening C[C@H]1CN([C@@H](C)CO)C(=O)c2cc(NC(=O)C3CC3)ccc2O[C@H]1CN(C)C(=O)Nc1ccc(C(F)(F)F)cc1 returned ARNT TACC3 PPI -1, ERp5 inh -2, FGF22 binding 0 and MLL AF4-AF9 inh -5.
For CCOc1ccc(C(=O)N/N=C/c2cccc3cccnc23)cc1 the results were PDI inh -4 and ARNT TACC3 PPI 65*.
Screening C[C@@H]1CN([C@@H](C)CO)C(=O)c2cc(NC(=O)c3ccccc3)ccc2O[C@@H](C)CCCCO[C@H]1CN(C)CC1CCCCC1 returned ARNT TACC3 PPI -3, ERp5 inh 0, FGF22 binding 0, MLL AF4-AF9 inh 27* and FN deposit inh 28.
For Cc1ccc(-c2csc3ncnc(Oc4cccc5ccc(C)nc45)c23)cc1 the results were PDI inh 9, ARNT TACC3 PPI -2, ERp5 inh -1, FGF22 binding 44*, MLL AF4-AF9 inh -7 and FN deposit inh -6.
COc1cc(NC(=O)Nc2nc(C(N)CCc3ccccc3)cs2)cc(OC)c1OC (stereo not given) was read as PDI inh 3, ERp5 inh -1, FGF22 binding 0, MLL AF4-AF9 inh 20 and FN deposit inh 21.

Assay outcomes: PubChem, Broad Institute
